{
  "source": "ChEMBL document CHEMBL5678806",
  "about": "“NMS-P937, an orally available, specific small-molecule polo-like kinase 1 inhibitor with antitumor activity in solid and hematologic malignancies” (Mol Cancer Ther, 2012)",
  "key": {"Activated CDC42 kinase 1": {"target": "Activated CDC42 kinase 1 (Homo sapiens, UniProt Q07912)", "sequence (Q07912 whole entry)": "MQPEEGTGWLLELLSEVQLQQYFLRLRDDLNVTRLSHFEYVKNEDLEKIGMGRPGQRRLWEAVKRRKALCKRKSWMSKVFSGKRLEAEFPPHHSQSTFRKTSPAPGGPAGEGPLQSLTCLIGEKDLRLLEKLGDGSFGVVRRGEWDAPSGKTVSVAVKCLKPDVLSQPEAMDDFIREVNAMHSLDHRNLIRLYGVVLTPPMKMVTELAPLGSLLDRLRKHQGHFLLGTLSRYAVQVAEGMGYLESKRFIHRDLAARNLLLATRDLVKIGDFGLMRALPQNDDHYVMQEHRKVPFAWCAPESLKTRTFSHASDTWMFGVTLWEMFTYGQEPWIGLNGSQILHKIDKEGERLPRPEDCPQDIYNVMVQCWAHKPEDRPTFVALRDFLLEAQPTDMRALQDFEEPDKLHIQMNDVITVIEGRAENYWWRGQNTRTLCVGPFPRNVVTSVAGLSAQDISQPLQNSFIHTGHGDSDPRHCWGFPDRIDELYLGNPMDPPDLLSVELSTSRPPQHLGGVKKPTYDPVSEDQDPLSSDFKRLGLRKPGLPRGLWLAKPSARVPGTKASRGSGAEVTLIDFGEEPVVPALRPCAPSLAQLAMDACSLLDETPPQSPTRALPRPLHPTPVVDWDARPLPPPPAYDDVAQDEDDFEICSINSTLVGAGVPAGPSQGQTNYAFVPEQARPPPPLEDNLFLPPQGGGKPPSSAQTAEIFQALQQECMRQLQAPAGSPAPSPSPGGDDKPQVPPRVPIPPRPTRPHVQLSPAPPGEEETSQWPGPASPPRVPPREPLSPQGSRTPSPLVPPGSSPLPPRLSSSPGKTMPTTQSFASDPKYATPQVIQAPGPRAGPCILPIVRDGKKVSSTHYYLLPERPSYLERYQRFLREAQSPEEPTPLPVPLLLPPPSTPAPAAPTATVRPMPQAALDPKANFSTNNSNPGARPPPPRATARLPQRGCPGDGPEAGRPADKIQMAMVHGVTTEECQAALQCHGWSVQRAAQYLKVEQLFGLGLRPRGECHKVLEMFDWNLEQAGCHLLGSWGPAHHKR", "assay": "Inhibition of ACK1 (unknown origin) in presence of [gamma-33P]ATP"}, "[1]": {"target": "MAP kinase-activated protein kinase 5 (Homo sapiens) (UniProt Q8IW41)", "sequence (Q8IW41 whole entry)": "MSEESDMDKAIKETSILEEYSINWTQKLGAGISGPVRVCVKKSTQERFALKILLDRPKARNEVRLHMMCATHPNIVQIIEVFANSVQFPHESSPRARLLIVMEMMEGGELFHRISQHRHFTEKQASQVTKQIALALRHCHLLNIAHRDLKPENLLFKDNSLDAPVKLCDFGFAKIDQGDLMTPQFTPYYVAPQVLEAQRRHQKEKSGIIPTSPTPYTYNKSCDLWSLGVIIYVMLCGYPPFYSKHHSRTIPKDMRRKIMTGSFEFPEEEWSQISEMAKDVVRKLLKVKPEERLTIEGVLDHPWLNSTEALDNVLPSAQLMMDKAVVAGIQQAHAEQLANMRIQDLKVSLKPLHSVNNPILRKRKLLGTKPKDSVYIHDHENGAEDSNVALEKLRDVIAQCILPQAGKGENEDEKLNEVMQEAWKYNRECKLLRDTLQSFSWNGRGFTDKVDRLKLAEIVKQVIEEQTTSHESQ", "assay": "Inhibition of N-terminal His6-tagged recombinant human full-length PRAK expressed in baculovirus infected Sf21 cells assessed as residual activity at 0.1 uM relative to control"}, "SK-N-MC": {"test_system": "SK-N-MC", "assay": "Antiproliferative activity against human SK-N-MC cells assessed as inhibition of cell growth incubated for 72 hrs by cell-titer glo assay", "type": "functional, cell-based"}, "[2]": {"assay": "Antiproliferative activity against human A2780 ADR cells assessed as inhibition of cell growth incubated for 72 hrs by cell-titer glo assay", "type": "functional, cell-based", "in_short": "(§1)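 Cells seeded 10,000–30,000/cm² (adherent) or 100,000/mL (suspension) in medium with 10% fetal calf serum; after 24 h treated in duplicate with serial dilutions for 72 h. Viable cells read by CellTiter-Glo luminescence; IC50 from sigmoidal fit; at least two independent experiments.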"}, "[3]": {"target": "Protein-tyrosine kinase 6 (Homo sapiens, UniProt Q13882)", "sequence (Q13882 whole entry)": "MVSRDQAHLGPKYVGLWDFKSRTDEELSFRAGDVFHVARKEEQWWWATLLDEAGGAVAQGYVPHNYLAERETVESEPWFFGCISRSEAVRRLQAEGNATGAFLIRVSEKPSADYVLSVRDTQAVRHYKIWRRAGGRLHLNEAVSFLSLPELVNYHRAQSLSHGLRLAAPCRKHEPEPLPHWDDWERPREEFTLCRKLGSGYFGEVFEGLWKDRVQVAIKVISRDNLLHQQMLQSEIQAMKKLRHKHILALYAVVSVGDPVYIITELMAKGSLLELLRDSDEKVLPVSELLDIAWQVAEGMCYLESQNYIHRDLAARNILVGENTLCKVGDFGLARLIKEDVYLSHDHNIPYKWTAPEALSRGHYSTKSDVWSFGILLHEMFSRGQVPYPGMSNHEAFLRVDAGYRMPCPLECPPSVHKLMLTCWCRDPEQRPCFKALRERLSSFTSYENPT", "assay": "Inhibition of BRK (unknown origin) in presence of [gamma-33P]ATP"}, "A2780 [4]": {"test_system": "A2780", "assay": "Induction of cell cycle arrest in human A2780 cells assessed as accumulation of cells in G2/M phase by measuring NPM phosphorylation on Thr199 incubated for 24 hrs by Western blotting analysis", "type": "functional, cell-based", "details": "dose 0.02-0.2 µmol/L", "in_short": "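A2780 ovarian carcinoma cells treated 24 h with a range of concentrations, with DMSO and nocodazole controls. 20 µg protein extract separated by SDS-PAGE and immunoblotted with chemiluminescent detection. Probed for total and phospho-Thr210 PLK1, phospho-Ser10 histone H3, phospho-Thr199 NPM and phospho-Tyr15 CDK1. Total NPM, tubulin and total CDK1 served as loading controls.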"}, "[5]": {"assay": "AUC in nu/nu mouse at 10 mg/kg, po by LC-MS analysis", "type": "ADME, organism-based", "details": "in vivo"}, "Calu-3": {"test_system": "Calu-3", "assay": "Antiproliferative activity against human Calu-3 cells assessed as inhibition of cell growth incubated for 72 hrs by cell-titer glo assay", "type": "functional, cell-based", "details": "Calu-3, 72 h", "in_short": "as §1"}, "SW480": {"test_system": "SW480", "assay": "Antiproliferative activity against human SW480 cells assessed as inhibition of cell growth incubated for 72 hrs by cell-titer glo assay", "type": "functional, cell-based", "details": "SW480, 72 h"}, "Insulin receptor": {"target": "Insulin receptor (Homo sapiens, UniProt P06213)", "assay": "Inhibition of IR (unknown origin) in presence of [gamma-33P]ATP"}, "[6]": {"target": "Mitogen-activated protein kinase kinase kinase 9 (Homo sapiens) (UniProt P80192)", "assay": "Inhibition of N-terminal 6His-tagged recombinant human MLK1 (134 to 414 residues) expressed in baculovirus infected Sf21 cells assessed as residual activity at 0.1 uM relative to control"}, "[7]": {"target": "Fibroblast growth factor receptor 1 (Homo sapiens, UniProt P11362)", "assay": "Inhibition of FGFR1 (unknown origin) in presence of [gamma-33P]ATP"}, "NHDF": {"test_system": "NHDF", "assay": "Cytotoxicity against human NHDF cells assessed as reduction in cell number at 0.5 to 1 uM incubated for 8 hrs followed by compound washout and measured after 24 to 48 hrs by cell titer glow assay", "type": "toxicity, cell-based", "details": "dose 0.5-1 µM"}, "HCC1937": {"test_system": "HCC1937", "assay": "Antiproliferative activity against human HCC1937 cells assessed as inhibition of cell growth incubated for 72 hrs by cell-titer glo assay", "type": "functional, cell-based", "details": "HCC1937, 72 h", "in_short": "(§2)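 Cells seeded at 10,000–30,000/cm² (adherent) or 100,000/mL (nonadherent) in medium with 10% fetal calf serum; after 24 h, treated in duplicate with serial dilutions for 72 h. Viable cell number read by CellTiter-Glo luminescence; IC50 from sigmoidal fit; at least two independent experiments.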"}, "[8]": {"target": "High affinity nerve growth factor receptor (Homo sapiens, UniProt P04629)", "assay": "Inhibition of TRKA (unknown origin) in presence of [gamma-33P]ATP"}, "M14": {"test_system": "M14", "assay": "Antiproliferative activity against human M14 cells assessed as inhibition of cell growth incubated for 72 hrs by cell-titer glo assay", "type": "functional, cell-based", "details": "M14, 72 h", "in_short": "as §2"}, "[9]": {"target": "CDC7/DBF4 (Cell division cycle 7-related protein kinase/Activator of S phase kinase) (Homo sapiens, UniProt O00311)", "sequence (Q9UBU7 whole entry)": "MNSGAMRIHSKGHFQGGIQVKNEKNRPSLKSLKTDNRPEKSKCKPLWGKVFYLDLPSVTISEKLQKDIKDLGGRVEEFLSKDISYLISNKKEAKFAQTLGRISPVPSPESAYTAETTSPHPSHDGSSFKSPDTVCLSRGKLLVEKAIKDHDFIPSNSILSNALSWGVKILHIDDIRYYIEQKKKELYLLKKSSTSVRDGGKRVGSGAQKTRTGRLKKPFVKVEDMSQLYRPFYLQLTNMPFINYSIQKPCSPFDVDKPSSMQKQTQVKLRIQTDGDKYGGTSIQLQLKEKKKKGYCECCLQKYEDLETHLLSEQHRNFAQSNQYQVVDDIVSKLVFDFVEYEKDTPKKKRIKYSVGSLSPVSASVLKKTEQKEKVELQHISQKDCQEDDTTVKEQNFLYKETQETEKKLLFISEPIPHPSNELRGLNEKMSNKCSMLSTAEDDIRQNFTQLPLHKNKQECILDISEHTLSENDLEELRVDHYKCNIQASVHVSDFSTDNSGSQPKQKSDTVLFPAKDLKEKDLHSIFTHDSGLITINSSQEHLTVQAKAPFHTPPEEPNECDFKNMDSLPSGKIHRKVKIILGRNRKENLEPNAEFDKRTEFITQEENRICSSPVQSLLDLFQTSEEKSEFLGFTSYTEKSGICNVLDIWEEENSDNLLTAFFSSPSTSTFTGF", "sequence (O00311 whole entry)": "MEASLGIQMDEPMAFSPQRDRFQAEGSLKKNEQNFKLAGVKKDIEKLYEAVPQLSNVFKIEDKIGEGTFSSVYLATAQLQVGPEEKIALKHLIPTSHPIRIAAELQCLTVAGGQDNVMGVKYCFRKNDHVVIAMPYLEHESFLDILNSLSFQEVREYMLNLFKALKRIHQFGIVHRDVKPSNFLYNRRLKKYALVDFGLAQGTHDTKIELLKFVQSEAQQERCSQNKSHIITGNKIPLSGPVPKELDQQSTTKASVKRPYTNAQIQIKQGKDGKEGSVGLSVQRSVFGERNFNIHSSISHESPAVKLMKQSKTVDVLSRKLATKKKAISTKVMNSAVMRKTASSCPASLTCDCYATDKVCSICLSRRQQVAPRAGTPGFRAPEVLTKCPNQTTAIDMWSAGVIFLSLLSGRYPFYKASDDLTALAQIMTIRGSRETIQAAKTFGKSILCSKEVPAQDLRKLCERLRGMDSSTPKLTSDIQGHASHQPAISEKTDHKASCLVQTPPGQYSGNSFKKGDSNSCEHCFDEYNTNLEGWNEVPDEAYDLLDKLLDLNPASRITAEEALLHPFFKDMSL", "assay": "Inhibition of CDC7/DBF4 (unknown origin) in presence of [gamma-33P]ATP", "type": "protein-complex assay"}, "[10]": {"assay": "Toxicity in nu/nu mouse xenografted with human HCT-116 cells assessed as body weight loss at 60 mg/kg, po administered for 8 days", "type": "organism-based", "details": "in vivo, 192 h, time 8 day"}, "[11]": {"target": "Tyrosine-protein kinase JAK1 (Homo sapiens, UniProt P23458)", "sequence (P23458 whole entry)": "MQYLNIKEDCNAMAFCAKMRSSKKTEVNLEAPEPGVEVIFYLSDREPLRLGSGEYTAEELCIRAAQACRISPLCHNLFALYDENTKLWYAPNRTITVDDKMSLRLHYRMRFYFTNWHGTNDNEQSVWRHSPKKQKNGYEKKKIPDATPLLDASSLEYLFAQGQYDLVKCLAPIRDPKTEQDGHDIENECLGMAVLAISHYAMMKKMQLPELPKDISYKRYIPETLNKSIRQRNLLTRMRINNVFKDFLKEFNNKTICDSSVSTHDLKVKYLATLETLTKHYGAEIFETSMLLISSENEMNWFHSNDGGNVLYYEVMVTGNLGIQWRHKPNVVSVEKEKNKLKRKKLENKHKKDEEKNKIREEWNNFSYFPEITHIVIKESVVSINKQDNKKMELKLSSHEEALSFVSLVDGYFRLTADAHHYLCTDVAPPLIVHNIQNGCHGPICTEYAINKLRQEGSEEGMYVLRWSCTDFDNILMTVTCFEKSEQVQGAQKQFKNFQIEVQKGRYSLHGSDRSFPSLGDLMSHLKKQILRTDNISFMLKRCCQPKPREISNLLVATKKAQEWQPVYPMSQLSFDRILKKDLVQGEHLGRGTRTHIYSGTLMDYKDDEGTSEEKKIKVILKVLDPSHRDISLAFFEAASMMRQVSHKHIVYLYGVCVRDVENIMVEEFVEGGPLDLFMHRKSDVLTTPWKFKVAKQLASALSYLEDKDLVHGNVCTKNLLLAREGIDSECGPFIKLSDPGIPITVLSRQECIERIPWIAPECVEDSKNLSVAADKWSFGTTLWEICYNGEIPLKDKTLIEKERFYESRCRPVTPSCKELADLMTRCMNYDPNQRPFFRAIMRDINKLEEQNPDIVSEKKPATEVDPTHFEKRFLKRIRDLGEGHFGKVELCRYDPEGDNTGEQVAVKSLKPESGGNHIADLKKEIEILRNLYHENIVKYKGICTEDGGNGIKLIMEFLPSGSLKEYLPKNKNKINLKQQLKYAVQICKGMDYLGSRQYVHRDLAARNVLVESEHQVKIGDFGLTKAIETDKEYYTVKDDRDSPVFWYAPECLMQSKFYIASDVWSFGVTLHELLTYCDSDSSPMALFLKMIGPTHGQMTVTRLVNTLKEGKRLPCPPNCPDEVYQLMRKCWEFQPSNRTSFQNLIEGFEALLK", "assay": "Inhibition of JAK1 (unknown origin) in presence of [gamma-33P]ATP"}, "[12]": {"target": "Mitogen-activated protein kinase kinase kinase 5 (Homo sapiens) (UniProt Q99683)", "assay": "Inhibition of N-Terminal GST and C-terminal His6-tagged recombinant human ASK1 (649 to 946 residues) expressed in E. coli cell assessed as residual activity at 1 uM relative to control"}, "[13]": {"assay": "Inhibition of SULU1 (unknown origin) in presence of [gamma-33P]ATP", "parameters": "species or system Homo sapiens"}, "A2780 [14]": {"test_system": "A2780", "assay": "Induction of DNA damage in human A2780 cells assessed as H2AX phosphorylation at 0.5 to 1 uM incubated for 8 hrs followed by compound washout and measured after 24 to 48 hrs by Western blotting analysis", "type": "functional, cell-based", "details": "dose 0.5-1 µM"}, "HL-60 [15]": {"test_system": "HL-60", "assay": "Antitumor activity against human HL-60 cells xenografted in nu/nu mouse assessed as tumor growth inhibition at 60 mg/kg, po administered for 10 days relative to control", "type": "functional", "details": "HL-60, 240 h, time 10 day, read-out: TGI"}, "HL-60 [16]": {"test_system": "HL-60", "assay": "Antitumor activity against human HL-60 cells xenografted in nu/nu mouse assessed as efficacy parameter L0 at 60 mg/kg, po administered for 10 days relative to control", "type": "functional", "details": "time 10 day"}, "[17]": {"assay": "Antiproliferative activity against human HCC15 cells assessed as inhibition of cell growth incubated for 72 hrs by cell-titer glo assay", "type": "functional, cell-based", "details": "HCC15, 72 h", "in_short": "as §2"}, "[18]": {"target": "Calcium/calmodulin-dependent protein kinase type 1 (Homo sapiens) (UniProt Q14012)", "assay": "Inhibition of recombinant human CaMKI assessed as residual activity at 1 uM relative to control"}, "DU-145": {"test_system": "DU-145", "assay": "Antiproliferative activity against human DU-145 cells assessed as inhibition of cell growth incubated for 72 hrs by cell-titer glo assay", "type": "functional, cell-based", "details": "DU-145, 72 h", "in_short": "as §1"}, "[19]": {"target": "Serine/threonine-protein kinase 17A (Homo sapiens) (UniProt Q9UEE5)", "sequence (Q9UEE5 whole entry)": "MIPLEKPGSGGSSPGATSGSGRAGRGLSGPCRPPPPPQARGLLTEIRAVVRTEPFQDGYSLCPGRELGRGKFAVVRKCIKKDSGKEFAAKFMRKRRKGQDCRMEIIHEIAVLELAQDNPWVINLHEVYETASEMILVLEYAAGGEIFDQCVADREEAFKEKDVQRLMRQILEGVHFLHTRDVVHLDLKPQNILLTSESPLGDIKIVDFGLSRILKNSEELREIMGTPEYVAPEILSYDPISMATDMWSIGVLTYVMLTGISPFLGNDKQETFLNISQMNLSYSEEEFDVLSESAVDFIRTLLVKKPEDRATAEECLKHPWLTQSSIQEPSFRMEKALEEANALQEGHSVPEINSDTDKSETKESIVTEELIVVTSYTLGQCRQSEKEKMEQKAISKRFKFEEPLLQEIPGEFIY", "assay": "Inhibition of N-terminal 6His-tagged recombinant full-length human DRAK1 expressed in baculovirus infected Sf21 cells assessed as residual activity at 0.1 uM relative to control"}, "[20]": {"assay": "Toxicity in nu/nu mouse xenografted with human HCT-116 cells assessed as body weight loss at 45 mg/kg, iv administered for 3 days", "type": "organism-based", "details": "in vivo, 72 h, time 3 day"}, "[21]": {"target": "Ephrin type-A receptor 4 (Homo sapiens) (UniProt P54764)", "assay": "Inhibition of N-terminal His6-tagged recombinant human EphA4 (601 to 892 residues) expressed in baculovirus infected Sf21 cells assessed as residual activity at 1 uM relative to control"}},
  "note": "Active and inactive are the calls of the source. The rule behind the calls is not given here.",
  "data": [
    {"compound": "CN1CCN(c2ccc(OC(F)(F)F)c(Nc3ncc4c(n3)-c3c(c(C(N)=O)nn3CCO)CC4)c2)CC1", "note": "[ONVANSERTIB]", "values": [
      {"measurement": "IC50", "setting": "Activated CDC42 kinase 1", "value": "> 10000", "unit": "nM"},
      {"measurement": "Activity", "setting": "[1]", "value": 126, "unit": "%"},
      {"measurement": "IC50", "setting": "SK-N-MC", "value": 73, "unit": "nM"},
      {"measurement": "IC50", "setting": "[2]", "value": 620, "unit": "nM"},
      {"measurement": "IC50", "setting": "[3]", "value": "> 10000", "unit": "nM"},
      {"measurement": "Activity", "setting": "A2780 [4]", "value": "Dose-Dependent Effect"},
      {"measurement": "AUC", "setting": "[5]", "value": 2, "unit": "µM·h"},
      {"measurement": "IC50", "setting": "Calu-3", "value": 629, "unit": "nM"},
      {"measurement": "IC50", "setting": "SW480", "value": 618, "unit": "nM"},
      {"measurement": "IC50", "setting": "Insulin receptor", "value": "> 10000", "unit": "nM"},
      {"measurement": "Activity", "setting": "[6]", "value": 93, "unit": "%"},
      {"measurement": "IC50", "setting": "[7]", "value": "> 10000", "unit": "nM"},
      {"measurement": "Activity", "setting": "NHDF", "value": "Toxic"},
      {"measurement": "IC50", "setting": "HCC1937", "value": 595, "unit": "nM"},
      {"measurement": "IC50", "setting": "[8]", "value": "> 10000", "unit": "nM"},
      {"measurement": "IC50", "setting": "M14", "value": 67, "unit": "nM"},
      {"measurement": "IC50", "setting": "[9]", "value": "> 10000", "unit": "nM"},
      {"measurement": "Activity", "setting": "[10]", "value": "Toxic"},
      {"measurement": "IC50", "setting": "[11]", "value": "> 10000", "unit": "nM"},
      {"measurement": "Activity", "setting": "[12]", "value": 125, "unit": "%"},
      {"measurement": "IC50", "setting": "[13]", "value": "> 10000", "unit": "nM"},
      {"measurement": "Activity", "setting": "A2780 [14]", "value": "Active"},
      {"measurement": "inhibition in vivo at 60 mg/kg", "setting": "HL-60 [15]", "value": 98, "unit": "%"},
      {"measurement": "Activity", "setting": "HL-60 [16]", "value": 0.06, "unit": "g"},
      {"measurement": "IC50", "setting": "[17]", "value": 15, "unit": "nM"},
      {"measurement": "Activity", "setting": "[18]", "value": 87, "unit": "%"},
      {"measurement": "IC50", "setting": "DU-145", "value": 252, "unit": "nM"},
      {"measurement": "Activity", "setting": "[19]", "value": 58, "unit": "%"},
      {"measurement": "Activity", "setting": "[20]", "value": "Toxic"},
      {"measurement": "Activity", "setting": "[21]", "value": 80, "unit": "%"}
    ]}
  ]
}
